Calls of active or inactive are those of the source. The calls are words filed in the database; no cut-off is given here.
Assays:
[1] = tested on: HepG2; experiment: Effect on 2-NBDG uptake in insulin-resistant human HepG2 cells at 500 uM pretreated with insulin for 24 hrs followed by compound addition incubated for 24 hrs and subsequent 2-NBDG measured after 30 mins by propidium iodide staining based flow cytometry analysis (reference value: 65.4 %); format: functional
[2] = tested on: HepG2; experiment: Effect on 2-NBDG uptake in insulin-resistant human HepG2 cells at 50 uM pretreated with insulin for 24 hrs followed by compound addition incubated for 24 hrs and subsequent 2-NBDG measured after 30 mins by propidium iodide staining based flow cytometry analysis (reference value: 65.4 %); format: functional
[3] = tested on: HepG2; experiment: Effect on 2-NBDG uptake in insulin-resistant human HepG2 cells at 750 uM pretreated with insulin for 24 hrs followed by compound addition incubated for 24 hrs and subsequent 2-NBDG measured after 30 mins by propidium iodide staining based flow cytometry analysis (reference value: 65.4 %); format: functional
[4] = tested on: HepG2; experiment: Effect on 2-NBDG uptake in insulin-resistant human HepG2 cells at 1000 uM pretreated with insulin for 24 hrs followed by compound addition incubated for 24 hrs and subsequent 2-NBDG measured after 30 mins by propidium iodide staining based flow cytometry analysis analysis (reference value: 65.4 %); format: functional
[5] = tested on: HepG2; experiment: Effect on 2-NBDG uptake in insulin-resistant human HepG2 cells at 10 uM pretreated with insulin for 24 hrs followed by compound addition incubated for 24 hrs and subsequent 2-NBDG measured after 30 mins by propidium iodide staining based flow cytometry analysis (reference value: 33.4 %); format: functional
[6] = tested on: HepG2; experiment: Increase in FGF21 gene expression in insulin-resistant human HepG2 cells using SYBR-green based qRT-PCR analysis; format: functional, cell-based
Summary of the method: (§1)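 HepG2 cells were made insulin-resistant with 0.1 units/mL insulin in serum-free DMEM for 24 h, then treated with compound at several doses (5–25 μM range) against a 1% DMSO vehicle control. Transcript levels of the target genes were quantified by qRT-PCR.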

[7] = tested on: HepG2; experiment: Effect on 2-NBDG uptake in insulin-resistant human HepG2 cells at 0.2 uM pretreated with insulin for 24 hrs followed by compound addition incubated for 24 hrs and subsequent 2-NBDG measured after 30 mins by propidium iodide staining based flow cytometry analysis (reference value: 33.4 %); format: functional
[8] = tested on: CT26; experiment: Cytotoxicity against mouse CT26 cells; format: cell-based
[9] = tested on: HepG2; experiment: Increase in FGF21 gene expression in insulin-resistant human HepG2 cells at 10 uM using SYBR-green based qRT-PCR analysis; format: functional, cell-based; summary of the method: as §1
[10] = tested on: BXPC-3; experiment: Cytotoxicity against human BxPC3 cells; format: cell-based
[11] = tested on: HepG2; experiment: Increase in PCK2 gene expression in insulin-resistant human HepG2 cells at 10 uM using SYBR-green based qRT-PCR analysis; format: functional, cell-based
[12] = tested on: ASPC1; experiment: Cytotoxicity against human AsPC1 cells; format: cell-based
[13] = tested on: HepG2; experiment: Antidiabetic activity in human HepG2 cells assessed as increase in glucose consumption at 50 uM by glucose oxidase method; format: functional, cell-based
Summary of the method: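 HepG2 cells grown in DMEM with 10% FBS and 1% penicillin/streptomycin at 37 °C under 5% CO2. Cells were treated with 50 μM test compound or 0.1% DMSO vehicle. Glucose remaining in the culture supernatant was measured with a glucose oxidase–peroxidase kit.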

[14] = tested on: HepG2; experiment: Cytotoxicity against human HepG2 cells; format: cell-based
[15] = tested on: Panc02; experiment: Cytotoxicity against mouse Panc02 cells; format: cell-based
[16] = tested on: HepG2; experiment: Effect on 2-NBDG uptake in insulin-resistant human HepG2 cells at 25 uM pretreated with insulin for 24 hrs followed by compound addition incubated for 24 hrs and subsequent 2-NBDG measured after 30 mins by propidium iodide staining based flow cytometry analysis (reference value: 33.4 %); format: functional
[17] = tested on: HepG2; experiment: Effect on 2-NBDG uptake in insulin-resistant human HepG2 cells at 1 uM pretreated with insulin for 24 hrs followed by compound addition incubated for 24 hrs and subsequent 2-NBDG measured after 30 mins by propidium iodide staining based flow cytometry analysis (reference value: 33.4 %); format: functional

**Q.** Which results are given for `CN(C)C(=N)NC(=N)N` [METFORMIN]?
**A.** Activity [1]: 42.5%; Activity [2]: 31.9%; Activity [3]: 46.1%; Activity [4]: 45.6%

**Q.** Which results are given for `COn1ccc2c(c1=O)[C@H]1[C@@H](C[C@H](C)C[C@@H]1C)[C@H](C)O2`?
**A.** Activity [5]: 53.6%; Activity [6]: Dose-dependent effect; Activity [7]: 45.1%; Activity [8]: Non-Toxic; Activity [9]: Active; Activity [10]: Non-Toxic; Activity [11]: Active; Activity [12]: Non-Toxic; Activity [13]: Active; Activity [14]: Non-Toxic; Activity [15]: Non-Toxic; Activity [16]: 46.9%; Activity [17]: 47.5%

— ChEMBL document CHEMBL4334489, “Asperpyridone A: An Unusual Pyridone Alkaloid Exerts Hypoglycemic Activity through the Insulin Signaling Pathway” (J Nat Prod, 2019)
